# HTR5A ag ctr: HTR5A agonists in luminescence cell assay, primary screen, counter-screen for OPRM1-OPRD1 heterodimer agonist project, full-deck HTS | 5-hydroxytryptamine receptor 5A (Homo sapiens), P47898 | cell-based | activation, % at 9.3 µM | 340,000 compounds, 0.61% hits | AID 504692, 2011; in the data active = activation mostly above about 9.5%, no sharp cut-off; inactive = mostly below about 7.6%;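 note: 0% = cells with vehicle only and 100% = reference agonist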
# MC4R antagonist: MC4R antagonists of cAMP signaling, primary screen, cell-based, TR-FRET, antagonist arm of biased-ligand search | Melanocortin receptor 4 (Homo sapiens), P32245 | MC4R-expressing cells, MTII-stimulated cAMP, LANCE TR-FRET | inhibition, % at 6.5 µM | 360,000 compounds, 0.48% hits | AID 540295, 2011;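 active = inhibition above its plate's cutoff, the mean of tested wells on that plate plus 3 SD, cut at about 29% in these data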;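 note: 0% = Melanotan II alone and 100% = Melanotan II plus saturating MCL0020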
#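 Material – human MC4R-expressing U2OS cells · Repeats – no replicates · Detection – TR-FRET with Eu-cAMP and labeled anti-cAMP, 671 nm · Times – compound 30 min, challenge 1 h, detection 1 h · Compound – single nominal compound dose of 6.5 µM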
# OPRM1-OPRD1 inv: inverse agonists of MOR-DOR heterodimerization, primary screen, cell-based, luminescence; cell-based MOR-DOR heterodimer luminescence, inverse agonism; inhibition, % at 9.3 µM; 340,000 compounds, 0.21% hits; in the data active = inhibition above about 22%, passing the limit was not always enough;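 note: 0% = cells with DMSO and 100% = wells without cells with DMSO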
# Target sequence (P35372 whole entry, looked up): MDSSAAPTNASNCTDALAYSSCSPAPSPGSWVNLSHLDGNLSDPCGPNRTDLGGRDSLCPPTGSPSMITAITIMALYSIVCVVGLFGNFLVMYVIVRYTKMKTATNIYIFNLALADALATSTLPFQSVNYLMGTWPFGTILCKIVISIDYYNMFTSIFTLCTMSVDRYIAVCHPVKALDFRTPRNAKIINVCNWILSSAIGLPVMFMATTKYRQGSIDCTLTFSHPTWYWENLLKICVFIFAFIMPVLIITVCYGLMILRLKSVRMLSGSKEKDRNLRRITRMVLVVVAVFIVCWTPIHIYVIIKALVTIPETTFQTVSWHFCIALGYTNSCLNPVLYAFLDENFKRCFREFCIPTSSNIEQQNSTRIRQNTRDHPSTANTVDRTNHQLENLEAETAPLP
# Target sequence (P41143 whole entry, looked up): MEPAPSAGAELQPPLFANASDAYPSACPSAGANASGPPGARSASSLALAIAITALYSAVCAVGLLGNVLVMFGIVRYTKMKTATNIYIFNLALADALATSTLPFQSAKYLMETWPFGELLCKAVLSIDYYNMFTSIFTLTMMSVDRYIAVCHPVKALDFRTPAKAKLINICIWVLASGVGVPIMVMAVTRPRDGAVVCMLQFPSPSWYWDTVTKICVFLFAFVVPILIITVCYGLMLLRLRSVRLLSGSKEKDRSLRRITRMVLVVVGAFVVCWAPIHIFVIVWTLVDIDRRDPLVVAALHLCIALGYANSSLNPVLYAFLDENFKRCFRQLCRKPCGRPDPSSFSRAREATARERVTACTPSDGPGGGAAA
# MC4R barr agon: MC4R agonists recruiting beta-arrestin, primary screen, cell-based, luminescence, agonist arm of biased-ligand search; Melanocortin receptor 4 (Homo sapiens), P32245; U2OS MC4R beta-arrestin complementation; percent of melanotan II response, DMSO zero; activation, % at 8.9 µM; 360,000 compounds, 0.98% hits;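 active = activation above a per-plate cutoff, the mean activation of sample wells on that plate plus 3 SD, cut at about 8% in these data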
# OPRM1-OPRD1 ag: agonists of OPRM1-OPRD1 heterodimerization, primary screen, cell-based, luminescence; cells; activation, % at 9.3 µM; 340,000 compounds, 0.3% hits; AID 504326, 2011;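 note: 0% = vehicle-treated cells and 100% = reference agonist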
# HTR5A inv ag: HTR5A inverse agonists in luminescence cell assay, primary screen, counter-screen for OPRM1-OPRD1 heterodimer inverse agonist project, full-deck HTS. 5-hydroxytryptamine receptor 5A (Homo sapiens), P47898. HTR5A cell line, inverse agonism. inhibition, % at 9.3 µM. 340,000 compounds, 0.083% hits; in the data active = inhibition mostly above about 23%, no sharp cut-off; inactive = mostly below about 18%;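 note: 0% = cells with DMSO and 100% = no-cell wells with DMSO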
# MOR-DOR ag conf: agonists of MOR-DOR heterodimerization, confirmation, cell-based, luminescence | shares compounds with OPRM1-OPRD1 ag | cells, luminescence complementation | activation, % at 9.3 µM | 830 compounds, 45% hits | AID 504904, 2011;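 note: 0% = vehicle-treated cells and 100% = reference agonist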
# HTR5A ag ctr2: HTR5A agonists in cells, counter-screen for OPRM1-OPRD1 heterodimer agonist project, cell-based, luminescence. shares compounds with OPRM1-OPRD1 ag. HTR5A agonist counterscreen. activation, % at 9.3 µM. 830 compounds, 8% hits. AID 504905, 2011; in the data active = activation above about 17%;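 note: 0% = vehicle-treated cells and 100% = reference agonist response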
# Active calls of the source: *; i = inactive; · = no result shown; + = active, no number. The list is not random: actives were taken first. Their share in the collection is about 2.4%. Cut-off read from the data, not from the text of the source, unless noted: active = activation above about 18%; inactive = the rest.
SMILES,HTR5A ag ctr,MC4R antagonist,OPRM1-OPRD1 inv,MC4R barr agon,OPRM1-OPRD1 ag,HTR5A inv ag,MOR-DOR ag conf,HTR5A ag ctr2
N#Cc1cnc2c(-c3ccccc3)c(-c3ccccc3)nn2c1N,4.7,5.3,-17.0,0.8,3.4,-13.3,·,·
Cn1cc(C(=O)N2CCc3ccccc32)cn1,4.0,17.6,5.3,1.1,-1.0,-1.6,·,·
COc1cc(/C=N/NC(=O)c2ccc(COc3cc(C)ccc3C(C)C)cc2)cc(OC)c1O,-0.2,26.9,-23.8,3.2,4.6,6.3,·,·
COc1ccc(OCCCC(=O)Nc2nccs2)cc1,-0.7,-0.8,5.6,-2.1,-1.1,1.7,·,·
CC(C)C[C@H](NC(=O)c1nc[nH]c1C(=O)N1CCc2ccccc2C1)C(=O)OC(C)(C)C,8.2,-2.6,-56.7,2.7,10.2,3.4,·,·
Cc1ccc2nc(N(CCCN(C)C)C(=O)c3ccc(S(=O)(=O)N4CCc5ccccc5C4)cc3)sc2c1,5.1,8.2,i,8.7*,129.7*,-18.7,43.7*,3.6
Cn1c(SCC(=O)Nc2ccc(F)cc2)nc2c([nH]c3ccccc32)c1=O,4.4,-11.2,-129.2,2.7,25.0*,-12.3,18.4*,5.0
COc1ccc(C2Nc3ccccc3C(=O)N2Cc2ccco2)cc1COc1ccc(F)cc1 (stereo not drawn),-0.3,2.2,-204.8,-0.1,37.7*,-19.6,26.0*,-0.6
CNC[C@@H]1Oc2cc(Br)ccc2S(=O)(=O)N([C@@H](C)CO)C[C@@H]1C,·,-2.2,·,-0.7,·,·,·,·
O=C1NC(=Nc2ccccc2)S/C1=C\c1ccccc1,-2.5,20.6,-121.8,3.9,24.4*,11.7,0.3,5.7
Cn1c(SC2CCCCC2=O)nnc1-c1ccccc1F (stereo not drawn),1.0,14.4,3.1,-0.9,-0.6,-14.8,·,·
NC(Cc1ccc(C(F)(F)F)cc1)c1csc(Nc2ccc(C(=O)NCCCO)cn2)n1 (stereo not drawn),·,8.5,·,3.5,·,·,·,·
CCOC(=O)c1c(NC(=S)N2CCN(C)CC2)sc(C)c1-c1ccccc1,-0.7,19.6,-6.1,-1.4,1.2,-2.5,·,·
CC(C)c1ccc(NC(=O)N(CCc2nc3ccccc3[nH]2)C2CCCC2)cc1,2.0,8.0,-147.7,-2.5,25.4*,-9.1,37.0*,-0.4
CN(C)CCCN(C(=O)c1ccc(S(=O)(=O)N2CCCCCC2)cc1)c1nc2c(F)cc(F)cc2s1,6.3,5.3,-299.4,1.3,55.5*,8.8,110.6*,-0.5
N#Cc1nc(NCC(F)F)nc(Nc2cc(F)cc(F)c2)n1,12.3,6.8,-119.0,5.4,20.9*,-37.0,7.3,0.2
Cc1ccc2sc(N(CCCN(C)C)C(=O)c3ccc(S(=O)(=O)N(C)C4CCCCC4)cc3)nc2c1C,-2.1,5.8,-162.5,1.2,31.3*,5.1,49.5*,21.6*
COc1ccc(-c2c(NC(=O)c3ccco3)n(-c3ccc(C)cc3)nc(C)c2=O)cc1,·,4.1,·,-1.1,·,·,·,·
COC(=O)C(Cc1c[nH]c2ccccc12)NC(=O)c1cccs1 (stereo not drawn),-0.3,-0.8,18.5,-2.8,-3.8,-18.2,·,·
O=C1Nc2ccccc2/C1=N\N1CCOCC1,-1.3,-15.7,17.9,-1.2,-3.5,0.5,·,·
Cc1cc(C)c2nc(N(CCCN(C)C)C(=O)c3ccc(S(=O)(=O)N4CC(C)OC(C)C4)cc3)sc2c1 (stereo not drawn),2.1,6.5,4.7,-3.5,-0.7,-6.3,·,·
CC(C)N(Cc1ccccc1)C(=O)CN1c2cccc3cccc(c23)S1(=O)=O,1.5,18.4,-94.1,-0.2,18.8*,-5.9,0.7,2.4
CCOC(=O)c1ccc(N/C=C/C(=O)c2ccccc2)cc1,2.6,7.2,-1.1,-0.9,0.2,-13.5,·,·
Cc1cc(N)ncc1[N+](=O)[O-],1.5,1.4,14.2,-2.2,-3.2,-5.9,·,·
Cc1nc(=O)c(-c2ccccc2)c(C)n1-c1ccccc1Cl,·,-2.0,·,-0.3,·,·,·,·
SMILES,HTR5A ag ctr,MC4R antagonist,OPRM1-OPRD1 inv,MC4R barr agon,OPRM1-OPRD1 ag,HTR5A inv ag,MOR-DOR ag conf,HTR5A ag ctr2
COc1ccc(CC(=O)Nc2ccc(-c3noc(COc4ccccc4C)n3)cc2)cc1,0.8,11.2,-12.7,3.3,3.1,-1.9,·,·
Cc1ccc(NC(=O)CSc2nc3c([nH]c4ccccc43)c(=O)n2C)cc1,2.5,-9.3,-184.5,15.8*,31.1*,-7.4,-3.7,0.9
Cc1cc(C(=O)NCC(c2ccco2)N(C)C)ccc1[N+](=O)[O-] (stereo not drawn),2.3,22.4,-214.4,-0.3,34.4*,-5.3,25.6*,2.2
CCOC(=O)C1(CCOc2ccccc2)CCN(Cc2cnc(SC)nc2)CC1,4.0,25.9,-155.3,0.1,31.7*,20.5,1.8,-2.1
COc1ccc2nc(C)cc(N/N=C/c3cccc(OC)c3O)c2c1,2.0,13.8,-19.8,0.5,4.0,-7.5,·,·
COc1ccc(C(CNC(=O)C2CC(=O)N(Cc3ccc(C)cc3)C2)N(C)C)cc1 (stereo not drawn),1.2,16.6,-10.0,-1.0,2.0,-3.7,·,·
CN(C)C(CNC(=O)C1CC(=O)N(Cc2ccccc2)C1)c1ccccc1 (stereo not drawn),-5.0,14.1,-250.1,-2.4,46.4*,4.9,59.1*,3.2
COc1ccc2oc(C(=O)Nc3ccccn3)c(C)c2c1,2.2,-12.9,2.5,-4.2,-0.4,-17.8,·,·
Cc1ccc2nc(-c3ccccc3)cc(C(=O)NCC(c3ccco3)N(C)C)c2c1 (stereo not drawn),-5.4,-0.2,-228.4,-2.9,35.9*,13.0,1.0,-3.0
CN(C)CCCN(C(=O)c1ccc(S(=O)(=O)N2CCc3ccccc3C2)cc1)c1nc2c(F)cccc2s1,-3.7,1.6,-351.1,1.4,107.2*,10.5,-1.0,-2.4
O=C(COc1ccccc1Cl)Nc1ccc(NC(=O)c2ccco2)cc1,-0.6,-1.7,14.1,0.2,-2.6,1.6,·,·
Nc1nc(OCC2CCCCC2)c2[nH]cnc2n1,0.1,10.4,5.7,-0.3,-1.1,-0.3,·,·

# High-throughput results as filed in PubChem.
